# From PubChem
# Sampled rows, rich in hits. Any-hit rate of the full collection: about 2.8%.
# Rad51 HR inh – human RAD51 strand exchange inhibitors, primary screen, biochemical, fluorescence. 200,000 tested, 0.085% active. hRad51 DNA strand exchange, fluorescence dequenching. AID 1385, 2008. DNA repair protein RAD51 homolog 1 (Homo sapiens), Q06609. inhibition, % at 10 µM;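 active = inhibition above 40% at the single screening dose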
#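 material = hRad51 filaments on single-stranded DNA | timing = filaments 15 min 37 °C, then compound 30 min | signal = FRET fluorescence dequenching, excitation 485 nm, emission 520 nm | benchmarks = control wells and blank wells on each plate | evaluation = percent inhibition relative to plate controls and blanks | compound = 10 µM final, single point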
# Measles CPE – compounds protecting cells from measles virus cytopathic effect, primary screen, measles RdRp inhibitor project, single point, MLSMR library, absorbance; protection (pct of control), % at 4 µM; 140,000 tested, 1.5% active; Measles virus-infected cells, CPE protection; in the data active = protection mostly above about 24%, no sharp cut-off; inactive = mostly below about 26%
# NPY-Y1 PAM-ag – NPY-Y1 receptor potentiators or agonists, primary screen, cell-based; Neuropeptide Y receptor type 1 (Homo sapiens), P25929; NPY-Y1 expressing cells, potentiator/agonist activation; activation, % at 3.6 µM; 220,000 tested, 0.37% active; AID 1304, 2008; in the data active = activation above about 33%, passing the limit was not always enough;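 note: cells stimulated with NPY at EC10 then isoproterenol at EC100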
# Target sequence (P25929 whole entry, looked up): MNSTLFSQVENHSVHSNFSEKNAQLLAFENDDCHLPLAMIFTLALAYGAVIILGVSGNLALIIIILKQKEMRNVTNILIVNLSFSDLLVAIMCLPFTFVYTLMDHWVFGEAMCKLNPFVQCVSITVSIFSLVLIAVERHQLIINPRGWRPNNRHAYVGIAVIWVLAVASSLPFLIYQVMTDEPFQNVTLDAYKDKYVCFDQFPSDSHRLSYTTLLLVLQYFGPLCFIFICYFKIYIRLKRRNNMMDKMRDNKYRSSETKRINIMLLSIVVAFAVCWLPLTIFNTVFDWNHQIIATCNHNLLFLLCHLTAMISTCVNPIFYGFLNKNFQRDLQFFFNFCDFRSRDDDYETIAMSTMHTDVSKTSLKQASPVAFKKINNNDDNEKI
# NPY2 pot ag – NPY-Y2 potentiators or agonists, primary screen, cell-based. Neuropeptide Y receptor type 2 (Homo sapiens), P49146. cells expressing NPY-Y2, potentiator/agonist read-out. activation, % at 3.6 µM. 220,000 tested, 0.45% active. AID 1359, 2008; in the data active = activation above about 27%;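 note: cells stimulated with NPY near EC25 plus isoproterenol at EC100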
# NPY Y2 blocker – NPY-Y2 receptor antagonists, primary screen, cell-based; Neuropeptide Y receptor type 2 (Homo sapiens), P49146; inhibition, % at 2.7 µM; NPY-Y2 expressing cells, antagonist mode; 140,000 tested, 0.99% active; AID 793, 2007; in the data active = inhibition above about 17%
# NPY-Y1 antag – NPY-Y1 receptor antagonists, primary screen, cell-based; Neuropeptide Y receptor type 1 (Homo sapiens), P25929; HEK293-CNG Y1 cells, membrane potential fluorescence; NPY at EC95, then isoproterenol; inhibition, % at 3.6 µM; 200,000 tested, 1% active;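 active = inhibition above the campaign mean inhibition of all tested compounds plus 3 SD, cut at about 20% in these data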
#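 Material: HEK293 Y1/CNG channel cell line; also added: NPY (25 nM), isoproterenol (1 µM), Ro 20-1724 (25 µM); doses: one concentration, 3.6 µM, in 0.4% DMSO; schedule: compound incubation 1 h at room temperature, readout 45 min post-stimulation; technique: membrane potential fluorescence; measure: fluorescence ratio normalized to % inhibition between controls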
# Numbers stand for hits; - = inactive; . = no result shown.
SMILES,Rad51 HR inh,Measles CPE,NPY-Y1 PAM-ag,NPY2 pot ag,NPY Y2 blocker,NPY-Y1 antag
Nc1nc(-c2ccccc2)c(N=Nc2cccnc2)s1,-,.,65.3,57.3,.,-
O=C(CSc1nc(-c2ccco2)cc(C(F)(F)F)n1)N1CCN(c2ccc(Cl)cc2)CC1,-,70,-,-,-,-
Cc1cc(NC(=O)CSc2ccc3nnc(-c4cccnc4)n3n2)no1,-,44,-,-,-,-
COc1cccc(-c2cc(C(=O)Nc3ccc4c(c3)OCCO4)c3ccccc3n2)c1,.,-,-,-,-,-
NC(=O)c1cc2cc(Cl)ccc2o/c1=N/NC(=O)c1cccs1,-,.,-,-,.,.
O=C(NCc1nc2ccccc2[nH]1)c1ccco1,-,-,-,-,-,-
Cn1cc(Br)c(C(=O)Nc2nccs2)n1,.,32,-,-,-,-
O=C(NC(=S)Nc1ccc(S(=O)(=O)Nc2nccs2)cc1)c1ccccc1,-,-,-,-,-,-
CCCCCCS(=O)Cc1ccccc1 (centres undefined),-,35,-,-,-,-
O=C(NCCN1CCOCC1)c1cnn2c(-c3ccccc3)cc(-c3ccccc3)nc12,-,-,-,-,20,36
Cc1ccn2c(Nc3ccccc3)c(-c3ccccn3)nc2c1,-,.,-,-,.,-
CCCNC(=S)N1CCC(NC(=O)Nc2ccc(C)cc2)CC1,-,.,-,-,.,-
O=C(CCC(=O)Nc1nnc(C2CCCCC2)s1)NCC1CCCO1 (centres undefined),-,65,-,-,-,-
O=C(NC1CCCCCC1)c1cccc(COCC(F)(F)F)c1,-,36,-,-,-,-
COc1ccc(CCNC(=O)c2cc(-c3ccc(Cl)c(Cl)c3)oc2C)cc1,-,-,-,-,-,-
Cc1cc(C)c(C#N)c(SC(F)F)n1,-,-,-,-,-,-
NC(=O)C1=C[C@H](c2csc3ccccc23)C[C@H](OCCCCO)O1,-,.,-,-,.,-
COC(=O)CN1C(c2ccc(Cl)cc2)=Nc2ccc(Cl)cc2C1c1ccccc1 (centres undefined),-,-,-,-,19,27
O=C(CCC1CCCCC1)Nc1c2c(nn1-c1ccc(F)cc1)CS(=O)(=O)C2,-,-,-,-,30,57
Cc1cnc(NC(=O)COc2cccc3c2OC(C)(C)C3)s1,-,65,-,-,-,-
Cc1cc(Cl)ccc1OCC(=O)NNC(=O)c1cnccn1,-,.,-,-,.,-
Cc1ccc(-c2nnn(CC(=O)N(CC3CCCO3)C(C(=O)NCC3CCCO3)c3ccc(F)cc3)n2)o1 (centres undefined),-,42,-,-,-,-
CC1(C)C2CC[C@]3(C)C(CC=C4[C@@H]5C[C@@](C)(CO)[C@@H](O)C[C@]56C[C@@H](OC6=O)[C@]43C)[C@@]2(C)CC[C@@H]1O (some centres undefined),-,.,.,.,.,.
Cc1ccc(NC(=O)C(=O)NCCN2CCN(S(C)(=O)=O)CC2)cc1C,-,.,-,-,.,-
COc1cc(OC)c(/C=N/NC(=O)c2ccc(Cn3nc([N+](=O)[O-])cc3C)cc2)c(OC)c1,-,.,-,-,.,.
SMILES,Rad51 HR inh,Measles CPE,NPY-Y1 PAM-ag,NPY2 pot ag,NPY Y2 blocker,NPY-Y1 antag
CC(C)CC(=O)Nc1ccc(C(=O)Cn2nc(C(=O)O)c3ccccc3c2=O)cc1,-,31,-,-,-,-
COc1cccc(Nc2nc3ccccc3nc2-n2nc(C)cc2C)c1,-,-,-,-,-,-
O=S(=O)(c1ccccc1)N1CCN(CC(O)COc2ccc3c(c2)CCC3)CC1 (centres undefined),-,31,-,-,-,-
CC(NC(=O)CSC(=S)N(C)C)C12CC3CC(CC(C3)C1)C2 (centres undefined),-,-,-,-,-,-
CC(=O)c1c(C)n(-c2ccccc2)c2ccc(OCC(O)CN3CCOCC3)cc12 (centres undefined),-,-,-,-,-,-
Cc1cc(O)c(C=O)c2c1C(=O)Oc1c(CO)c(O)c3c(c1O2)C(O)OC3=O (centres undefined),66,.,-,-,.,-
COc1ccc(NS(=O)(=O)c2ccc(NC(=O)c3cnn4c(C(F)F)cc(-c5ccc(C)cc5)nc34)cc2)cc1,-,-,-,-,-,-
